Results from ChEMBL document CHEMBL3865847, “The synthesis and biological evaluation of alkyl and benzyl naphthyridinium analogs of eupolauridine as potential antimicrobial and cytotoxic agents” (Bioorg Med Chem, 2016).
In brackets after ≈: the same amount, converted by molar mass.

Columns and labels:
Candida albicans = test: Antimicrobial activity against Candida albicans B311; format: functional
How it was run: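 Cultured in Sabouraud dextrose broth 24 h, counted by hemocytometer, diluted to 10,000 CFU/mL. Added to serially diluted samples in 96-well plates, top final concentration 50 µg/mL (≤2.5% DMSO), incubated 37 °C. Growth by A630. MIC is the lowest concentration giving 80% inhibition against controls; IC50 from concentration versus % growth plots.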

DNA topoisomerase 1 = target: T1, DNA topoisomerase 1 (Homo sapiens, UniProt P11387); test: Inhibition of human DNA topoisomerase 1 using pHOT1 as substrate after 30 mins by agarose gel electrophoresis
T1 sequence (P11387 whole entry): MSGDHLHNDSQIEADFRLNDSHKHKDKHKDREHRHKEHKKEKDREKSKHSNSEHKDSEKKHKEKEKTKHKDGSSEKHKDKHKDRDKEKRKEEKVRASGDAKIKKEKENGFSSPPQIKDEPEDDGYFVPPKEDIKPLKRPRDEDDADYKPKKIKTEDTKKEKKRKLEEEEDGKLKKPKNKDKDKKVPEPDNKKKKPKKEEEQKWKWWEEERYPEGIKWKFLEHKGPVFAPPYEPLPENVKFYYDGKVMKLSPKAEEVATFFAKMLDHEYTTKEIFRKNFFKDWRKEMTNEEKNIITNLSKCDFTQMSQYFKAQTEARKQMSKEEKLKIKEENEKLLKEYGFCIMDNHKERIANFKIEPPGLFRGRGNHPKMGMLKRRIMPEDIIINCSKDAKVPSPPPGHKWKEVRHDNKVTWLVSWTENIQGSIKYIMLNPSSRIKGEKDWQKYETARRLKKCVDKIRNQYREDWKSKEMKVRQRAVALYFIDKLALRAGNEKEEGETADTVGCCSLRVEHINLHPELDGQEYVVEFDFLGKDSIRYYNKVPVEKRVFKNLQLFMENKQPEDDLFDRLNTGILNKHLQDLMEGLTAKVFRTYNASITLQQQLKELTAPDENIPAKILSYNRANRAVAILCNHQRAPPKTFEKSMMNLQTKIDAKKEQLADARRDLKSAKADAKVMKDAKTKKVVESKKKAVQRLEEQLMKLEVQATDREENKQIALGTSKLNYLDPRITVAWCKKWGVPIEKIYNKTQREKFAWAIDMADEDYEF
How it was run: (§1)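 Relaxation of supercoiled to relaxed DNA by TopoI measured with a commercial TopoI drug kit following kit protocol. IC50 calculated from dose-response curves of % inhibition versus concentration.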

[1] = Cytotoxicity against human BT549 cells assessed as cell growth inhibition after 48 hrs by neutral red dye based assay; format: functional; details: BT-549, 48 h
How it was run: (§2)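 Cells kept in RPMI-1640 with 10% bovine serum and 60 µg/mL amikacin, 37 °C, 5% CO2. Seeded at 25,000 cells/well, left 24 h to adhere. Samples diluted in RPMI added, highest final concentration 10 µg/mL. Growth measured by neutral red uptake after 48 h exposure.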

[2] = Cytotoxicity against African green monkey Vero cells assessed as cell growth inhibition at 10 ug/ml after 48 hrs by neutral red dye based assay; format: toxicity; details: chlorocebus sabaeus; how it was run: as §2
[3] = Cytotoxicity against human KB cells assessed as cell growth inhibition after 48 hrs by neutral red dye based assay; format: functional; how it was run: as §2
Pseudomonas aeruginosa = test: Antimicrobial activity against Pseudomonas aeruginosa ATCC 15442; format: functional
How it was run: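 Pseudomonas grown 24 h in trypticase soy broth, diluted 1:50. Combined with diluted samples in 96-well plates, top final concentration 50 µg/mL (≤2.5% DMSO), 37 °C incubation. Growth read at 630 nm. MIC is the lowest tested concentration inhibiting 80% of growth versus controls; IC50 from concentration versus % growth graphs.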

[4] = Cytotoxicity against human SKOV3 cells assessed as cell growth inhibition after 48 hrs by neutral red dye based assay; format: functional; details: SK-OV-3, 48 h; how it was run: as §2
[5] = Selectivity index, ratio of IC50 for human DNA topoisomerase 1 to IC50 for Candida albicans DNA topoisomerase 1
[6] = Inhibition of Candida albicans DNA topoisomerase 1 using pHOT1 as substrate after 30 mins by agarose gel electrophoresis; how it was run: as §1
Plasmodium falciparum = test: Antimalarial activity against Plasmodium falciparum D6 infected in RBC after 48 hrs by lactate dehydrogenase assay; format: functional; details: D6, 48 h
How it was run: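 Parasites grown in A+ human erythrocytes in RPMI 1640 with 10% A+ human serum, 25 mM HEPES, 27 mM bicarbonate, 60 µg/mL amikacin, 37 °C under 90% N2/5% O2/5% CO2. Infected cells exposed 48 h in microtiter wells, highest concentration 4.8 µg/mL. Growth read by Malstat reagent (parasite LDH) with nitro blue tetrazolium reduction, absorbance 630 nm.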

Cryptococcus neoformans = test: Antimicrobial activity against Cryptococcus neoformans ATCC 52657; format: functional
How it was run: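 Grown in mycophil broth 72 h, hemocytometer-counted, diluted to 200,000 CFU/mL. Exposed to diluted samples in 96-well plates, maximum final 50 µg/mL (DMSO up to 2.5%), incubated 30 °C. A630 readout. MIC is the lowest concentration inhibiting 80% of growth versus controls; IC50 read from concentration versus % growth graphs.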

[7] = Cytotoxicity against human SK-MEL cells assessed as cell growth inhibition after 48 hrs by neutral red dye based assay; format: functional; how it was run: as §2
[8] = Cytotoxicity against African green monkey Vero cells assessed as cell growth inhibition after 48 hrs by neutral red dye based assay; format: toxicity, Chlorocebus sabaeus; how it was run: as §2
[9] = tested on: Mycobacterium intracellulare; test: Antimicrobial activity against Mycobacterium intracellulare ATCC 23068; format: functional
How it was run: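 Mycobacterium grown 72 h in Middlebrook medium with OADC supplement, diluted 1:30 in broth. Incubated at 37 °C with diluted samples in 96-well plates, highest final 50 µg/mL, DMSO at most 2.5%. Absorbance at 630 nm. MIC = lowest concentration with 80% growth inhibition relative to controls; IC50 from concentration versus % growth plots.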

Staphylococcus aureus [10] = test: Antimicrobial activity against methicillin-resistant Staphylococcus aureus; format: functional
How it was run: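 MRSA precultured 24 h, diluted 1:50 in broth, added to serially diluted samples in 96-well plates (highest final DMSO 2.5%), incubated at 37 °C. Growth measured as absorbance at 630 nm versus controls. MIC is the lowest concentration giving 80% inhibition; IC50 (50% inhibition) is read from concentration versus % growth plots.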

Staphylococcus aureus [11] = test: Antimicrobial activity against Staphylococcus aureus ATCC 6538; format: functional
How it was run: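 Staphylococcus aureus grown 24 h in Eugon broth, diluted 1:50 in broth, added to serially diluted samples in 96-well plates (highest final DMSO 2.5%), incubated at 37 °C. Growth measured at 630 nm versus controls. MIC is the lowest concentration inhibiting 80% of growth; IC50 (50% inhibition) comes from concentration versus % growth plots.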

SMILES | IC50 (Candida albicans) | MIC80 (Candida albicans) | IC50 (DNA topoisomerase 1) | IC50 [1] | Activity [2] | IC50 [3] | IC50 (Pseudomonas aeruginosa) | IC50 [4] | Ratio IC50 [5] | IC50 [6] | IC50 (Plasmodium falciparum) | IC50 (Cryptococcus neoformans) | MIC80 (Cryptococcus neoformans) | IC50 [7] | IC50 at 48 h [8] | MIC80 [9] | IC50 (Staphylococcus aureus [10]) | IC50 (Staphylococcus aureus [11])
CC[n+]1ccc2c3c(nc4ccccc42)-c2ccccc2-c31.[I-] | 16.7 µg/mL | 25 µg/mL | 1.71 µM | > 10 µg/mL | Non-Toxic | 6.8 µg/mL | 50 µg/mL | 1.3 µg/mL | 1 | 0.7 µg/mL | 0.033 µg/mL | 6 µg/mL | 12.5 µg/mL |  |  |  |  | 
NC(=O)C[n+]1ccc2ccnc3c2c1-c1ccccc1-3.[Br-] |  |  |  |  |  |  |  | > 10 µg/mL |  |  | 0.09 µg/mL | 30 µg/mL | 50 µg/mL | 6.5 µg/mL | > 10 µg/mL |  |  | 
COc1cc(C[n+]2ccc3ccnc4c3c2-c2ccccc2-4)cc(OC)c1.[Br-] | 20 µg/mL | 25 µg/mL | 34.5 µM | > 10 µg/mL | Non-Toxic | 7 µg/mL |  | < 1.1 µg/mL | 0.83 | 12.5 µg/mL | 0.011 µg/mL | 0.92 µg/mL | 3.12 µg/mL | 2 µg/mL |  | 50 µg/mL | 9 µg/mL | 
C[n+]1c2c3c(nc(-c4ccccc4)cc3c3ccccc31)-c1ccccc1-2.[I-] | 0.2 µg/mL | 0.39 µg/mL | 1.01 µM | 7.5 µg/mL | Non-Toxic | > 10 µg/mL | 4 µg/mL | 4.5 µg/mL | 0.79 | 0.375 µg/mL |  | 0.23 µg/mL | 0.78 µg/mL | 3.5 µg/mL |  | 50 µg/mL | 5 µg/mL | 4.5 µg/mL
C[n+]1ccc2cc(-c3ccccc3)nc3c2c1-c1ccccc1-3.[I-] | 0.32 µg/mL | 0.39 µg/mL | 28.4 µM | 6.2 µg/mL | Non-Toxic | 7 µg/mL | 25 µg/mL | < 1.1 µg/mL | 2.92 | 35 µg/mL | 0.46 µg/mL | 0.4 µg/mL | 0.78 µg/mL | 9 µg/mL |  |  | 20 µg/mL | 20 µg/mL
[Br-].c1ccc2c(c1)-c1nccc3cc[n+](Cc4ccc5ccccc5c4)c-2c13 | 0.67 µg/mL | 0.78 µg/mL | 70.5 µM | > 10 µg/mL | Non-Toxic | 6 µg/mL | 30 µg/mL | < 1.1 µg/mL | 0.7 | 21 µg/mL | 0.0195 µg/mL | 0.3 µg/mL | 0.39 µg/mL | < 1.1 µg/mL |  | 50 µg/mL | 22 µg/mL | 20 µg/mL
[Br-].c1ccc(C[n+]2ccc3c4c(nc5ccccc53)-c3ccccc3-c42)cc1 |  |  | 1.34 µM | 6 µg/mL | Non-Toxic | 2.9 µg/mL | 4 µg/mL | 1.2 µg/mL | 0.96 | 0.55 µg/mL | 0.0415 µg/mL | 2.13 µg/mL | 12.5 µg/mL | 1.8 µg/mL |  | 10 µg/mL | 35 µg/mL | 5 µg/mL
Brc1cccc(C[n+]2ccc3ccnc4c3c2-c2ccccc2-4)c1.[Br-] | 2.5 µg/mL | 6.25 µg/mL | 48.4 µM | 1.15 µg/mL | Non-Toxic | 0.18 µg/mL | 40 µg/mL | 0.095 µg/mL | 0.95 | 21 µg/mL | 0.013 µg/mL | 0.3 µg/mL | 0.78 µg/mL | 0.65 µg/mL |  | 50 µg/mL |  | 
COc1cccc2c1C(=O)c1c(O)c3c(c(O)c1C2=O)C[C@@](O)(C(=O)CO)C[C@@H]3O[C@H]1C[C@H](N)[C@H](O)[C@H](C)O1 [DOXORUBICIN] |  |  |  | 1.35 µg/mL (≈ 2.48 µM) |  | 1.59 µg/mL (≈ 2.93 µM) |  | 1.3 µg/mL (≈ 2.39 µM) |  |  |  |  |  | 1.11 µg/mL (≈ 2.04 µM) | > 10 µg/mL |  |  | 
C[n+]1ccc2c3c(nc4ccccc42)-c2ccccc2-c31.[I-] | 23.3 µg/mL | 25 µg/mL | 4.54 µM | 7 µg/mL | Non-Toxic | 6.5 µg/mL |  | 1.3 µg/mL |  | 1.5 µg/mL | 0.033 µg/mL | 2 µg/mL | 6.25 µg/mL |  |  |  | 20 µg/mL | 
CC[n+]1ccc2ccnc3c2c1-c1ccccc1-3.[I-] | 35 µg/mL | 50 µg/mL | 41.6 µM |  | Non-Toxic |  |  |  | 0.67 | 10 µg/mL | 0.0475 µg/mL | 13.3 µg/mL | 25 µg/mL |  |  |  |  | 40 µg/mL
C[n+]1ccc2c3c(nc4ccccc42)-c2ccccc2-c31.Cc1ccc(S(=O)(=O)[O-])cc1 | 35 µg/mL |  | 1.59 µM | 7.5 µg/mL | Non-Toxic | 4.4 µg/mL | 50 µg/mL | 1.3 µg/mL |  | 0.7 µg/mL | 0.0385 µg/mL | 1.93 µg/mL | 6.25 µg/mL | > 10 µg/mL |  |  |  | 
Cc1ccc(C[n+]2ccc3ccnc4c3c2-c2ccccc2-4)cc1.[Br-] | 3.17 µg/mL | 6.25 µg/mL | 28.3 µM |  | Non-Toxic | 6.8 µg/mL |  | < 1.1 µg/mL | 1 | 11 µg/mL | 0.0095 µg/mL | 0.33 µg/mL | 0.78 µg/mL | 1.9 µg/mL |  | 50 µg/mL | 35 µg/mL | 
Cc1cc2c3c(nc4ccccc42)-c2ccccc2-c3[n+]1C.[I-] | 25 µg/mL | 50 µg/mL | 1.71 µM | 5.4 µg/mL | Non-Toxic | 3.5 µg/mL |  | 4.5 µg/mL | 0.71 | 0.5 µg/mL | 0.02 µg/mL | 1.83 µg/mL | 3.12 µg/mL | > 10 µg/mL |  |  | 25 µg/mL | 
